Laboratory results from the RNAGym collection of RNA variant scans (doi:10.1126/science.aae0568).
This sample holds only a part of the variants without activity.

B1: tRNA (parent)
chain: GUUCCGUUGGCGUAAUGGUAACGCGUCUCCCUCCUAAGGAGAAGACUGCGGGUUCGAGUCCCGUACGGAACG

Variants of: B1
Experiment: yeast fitness relative to wild type (ratio to wild type); higher = fitter; tRNA-Arg(CCU), competitive growth, 37 C, YPD
Procedure, shortened: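 Amplicons of the tRNA-Arg(CCU) gene were sequenced, 100-nucleotide paired-end, from the start population and from each end population of a pooled yeast competition. The competition, in six parallel replicates, lasted 24 hours in YPD at 37°C. Fitness relative to wild type was calculated from changes in genotype frequencies. Genotypes had to have ≥ 100 starting reads, and estimates < 0.5 were set to 0.5.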

Variant | yeast fitness
C11G A14U C34A A57G | 0.642
C11G C34G A36G G48C | ≤ 0.5
C11G G12A C31G U59G A65G | ≤ 0.5
C11G C24G G51C | 0.611
C11G A20C C24G G58A G67C | ≤ 0.5
C11G C49G C60A A70U | ≤ 0.5
C11G C27U C33G G52A | ≤ 0.5
C11G A14C C30G A45G U53C | 0.531
C11G C27U C46G | ≤ 0.5
C11G A43U A45G U47C | ≤ 0.5
C11G U13G A21G | 0.785
C11G G56C | 0.627
C11G C24G C62U | 0.528
C11G G12C C60G | ≤ 0.5
C11G U28A G39A G48A G67A | ≤ 0.5
C11G A15G C22A U26A A40U U54C C62A | ≤ 0.5
C11G A57U | ≤ 0.5
C11G A57G | 0.624
C11G G23C C49U G56A G63A | ≤ 0.5
C11G A15U | 0.594
C11G U19A C22G G68C | ≤ 0.5
C11G A37G G50A | ≤ 0.5
C11G C24G C27A U28C C33U A65U | ≤ 0.5
C11G G58A | 0.722

Variant | yeast fitness
C11G A37C A42U | ≤ 0.5
C11G G18C C27A C66U | 0.636
C11G C24U C62U G68C | ≤ 0.5
C11G C24U U28C G51A | ≤ 0.5
C11G G48C | 0.687
C11G A15U A36U C66U | ≤ 0.5
C11G C27U U47A G52C | ≤ 0.5
C11G C30U A37C C55G A65G | ≤ 0.5
C11G A14G A37G G44A | ≤ 0.5
C11U A14G C24G C27U G41A A42C G67C | ≤ 0.5
C11G A42U A43C C55A C66A | ≤ 0.5
C11G A21U C24G G51A G68A | ≤ 0.5
C11G A70C | 0.776
C11G A21G A40G A69U | ≤ 0.5
C11G A36C A45G A57C C61G | ≤ 0.5
C11G U26C C61U C62G | 0.62
C11G U13G A20C C27G C29A | ≤ 0.5
C11G A42U C49U C62U | ≤ 0.5
C11G G12A C27G | 0.669
C11G C30A G52A A65U | ≤ 0.5
C11G G23C C49A C66G | ≤ 0.5
C11G U13G G23C C34U U59C C66U | ≤ 0.5
C11G C24U A57G G68C | ≤ 0.5
C11G G25A C34G | ≤ 0.5

Variant | yeast fitness
C11G U26C A45C A57C U59G | ≤ 0.5
C11G G51A C60U | 0.79
C11G U26A U54C | ≤ 0.5
C11G C62U G63A | ≤ 0.5
C11G C29G C33U C46A C49G G68C | ≤ 0.5
C11G A14U C34A A69C | ≤ 0.5
C11G C49U G68U | ≤ 0.5
C11G U13A U16G U26A C66U | ≤ 0.5
C11G G23C | 1.07
C11G C27G A70G | ≤ 0.5
C11G A45C A65C | ≤ 0.5
C11G A21G C34A | ≤ 0.5
C11G C62A A70C | 0.563
C11G C24G U54C G67C | ≤ 0.5
C11G G12A C61G G68A | 0.556
C11G U13G A69C | 0.531
C11G U35A G68C | ≤ 0.5
C11G A20U C24A G25C A70G | ≤ 0.5
C11G A20U U28C A37C C49G | 0.611
C11G A20G C33U A37U | ≤ 0.5
C11G C34A A36U G48A G52C C60A | 0.646
C11U A14G C27G C31U G68C | ≤ 0.5
C11G G41A A69U | ≤ 0.5
C11G U19A C34G C49G | ≤ 0.5

Variant | yeast fitness
C11G G39C U47C C60A C61G A69U | 0.528
C11G A14C G23C G41C C61A | ≤ 0.5
C11U A14G C24G | ≤ 0.5
C11G A36C G52C G56A | ≤ 0.5
C11G A36C G41A C66U | ≤ 0.5
C11U A14C U54A | ≤ 0.5
C11U A14C A40C G44C C55G | ≤ 0.5
C11G A14C A37C G44C C61G G63C | ≤ 0.5
C11G G68C | 0.597
C11G C34U C66U | ≤ 0.5
C11G C22A C31A C61A | ≤ 0.5
C11G C22G C27G C62U | 0.578
C11G A21G G50A U64A | ≤ 0.5
C11G A14G | 0.529
C11G C27U A36U G48C C49U | 0.717
C11G A21U | 0.536
C11G C34G G48A | ≤ 0.5
C11G A20C C24U A36C U47A | 0.61
C11G C55G G63C G67C | 0.557
C11G C31A G39A G48A A57G A65G | ≤ 0.5
C11G G44C | 0.639
C11G C49U G50A C61U | ≤ 0.5
C11G C22A C46G | ≤ 0.5
C11G A36C G68C | ≤ 0.5

Variant | yeast fitness
C11G A21U U26C | ≤ 0.5
C11G A15C G50C | ≤ 0.5
C11G A14C G23C G41C | 0.531
C11G C29U U35C C66A | ≤ 0.5
C11G U16A G23C C30U C34U A69U | 0.844
C11G C30A U35A | ≤ 0.5
C11G A15C C62G | ≤ 0.5
C11G A15U C22U U32C A42G | ≤ 0.5
C11G U28C | 0.653
C11G A36C G56A A69U | ≤ 0.5
C11G C34A A45G U54A | ≤ 0.5
C11G A14G G23A C46A G68U | ≤ 0.5
C11G C29U G52A | ≤ 0.5
C11G C30U A37C C46U A57C | ≤ 0.5
C11G G25A A36U C60U | ≤ 0.5
C11G U16G U35A G41C | ≤ 0.5
C11G U35A C66G | ≤ 0.5
C11G U19C C27G U28G | ≤ 0.5
C11G G17A C24U C29G | 0.6
C11G A15C A70C | ≤ 0.5
C11G C30A A42C C61A | ≤ 0.5
C11G A14U A36U G38C C55U G56C | ≤ 0.5
C11G C31G C34U A40C | ≤ 0.5
C11G A14G A21U A36G | ≤ 0.5

Variant | yeast fitness
C11G G39C U47C C60A C61G | ≤ 0.5
C11G C27U A36U A37U G41C A43C C49G C62G | 0.604
C11G A20G U32A | ≤ 0.5
C11G A21U G39C G44A U47A | ≤ 0.5
C11G C30G C31G U32A C66U | 0.551
C11G A15U G38A C46G G56C | ≤ 0.5
C11G A36G G52A | ≤ 0.5
C11G U16A C29U U53C C62G | ≤ 0.5
C11G A36U A42G A43C | 0.527
C11G G23C G25A | 0.977
C11G A15C G17A G18C | ≤ 0.5
C11G U13G C62G | ≤ 0.5
C11G A15G C22A U26A C55G | ≤ 0.5
C11G C29A C60U U64A | ≤ 0.5
C11G C62U A65U | 0.525
C11G G38C C49A | 0.583
C11G U28A G39A | ≤ 0.5
C11G C30G C31G U32A G56A | ≤ 0.5
C11G G25A C29U C34U | ≤ 0.5
C11G C30U C31A A40U C49A | ≤ 0.5
C11G U16A U28C C29U G39A U59G G67U | ≤ 0.5
C11G C27U C34U | ≤ 0.5
C11G G18A G23A | ≤ 0.5
C11G C46U | 0.752

Variant | yeast fitness
C11G C30G A65C | ≤ 0.5
C11G C22G C33G | 0.59
C11G A20G G44C U54C C62A | 0.87
C11G A15C A45C | ≤ 0.5
C11G G48A A69U | ≤ 0.5
C11G A20G C49G | ≤ 0.5
C11G A43C | 0.63
C11G U35A | 0.528
C11G A15G C22A U26A A40U C62A | 0.638
C11G C33U G68C | ≤ 0.5
C11U | 1.01
C11G | 0.661
C11G A21G C31G A65U | 0.561
C11G C27G | ≤ 0.5
C11U A14C A37C | 0.544
C11G G39A | 0.63
C11G C62G | 0.642
C11G G51C | 0.58
C11G G18A C24U G58A A70G | ≤ 0.5
C11G A14G U26A U35A | ≤ 0.5
C11G C29A C31G C46A C60G | 0.614
C11G A21U C24U C66U | 0.631
C11G U13C A37U | ≤ 0.5
